The text below walks through data of ChEMBL document CHEMBL4190305, “Dioxomorpholines and Derivatives from a Marine-Facultative Aspergillus Species” (J Nat Prod, 2017).

The term IC50 denotes the concentration that inhibits the measured activity by half.

Assay [1] deals with MDA-MB-231. Description: Potentiation of doxorubicin-induced cytotoxicity against p53 CRISPR-Cas9 knockout human MDA-MB-231 cells assessed as decrease in cell viability at 10 uM after 72 hrs by CellTiter 96 AQueous one solution cell proliferation assay. Type of assay: functional, cell-based. The method, boiled down: (§1)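 Seeded 3000–4000 cells/well, 20 h growth, then a range of doxorubicin concentrations alone or combined with 10 μM compound in 10% FBS medium for 72 h (DMSO vehicle). Viability by CellTiter 96 AQueous One at 490 nm versus untreated cells; triplicate wells, mean ± SEM of three independent experiments.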

Assay [2] is filed under the species Homo sapiens. In words: Inhibition of Pgp in human A549/DXR cells assessed as reduction in calcein-AM efflux after 1 hr by fluorescence assay.
The species entered for assay [3] is Homo sapiens. Description: Cytotoxicity against human A549/DXR cells assessed as reduction in cell viability after 72 hrs by CellTiter 96 AQueous one solution cell proliferation assay. Type of assay: functional, cell-based. The essentials:
(§2)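 Cells seeded at 3000–4000 per well and grown 20 h, then medium replaced by 10% fetal bovine serum medium with test compound for 72 h. Viability read by MTS-type (CellTiter 96 AQueous One) absorbance at 490 nm, relative to untreated control cells; triplicate wells per condition.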

Assay [4] relates to HCT-116. Description: Cytotoxicity against p53 null human HCT116 cells assessed as reduction in cell viability after 72 hrs by CellTiter 96 AQueous one solution cell proliferation assay. In kind it is cell-based. The following applies: HCT-116, 72 h. The method, boiled down: as §2
Assay [5] has as its system MDA-MB-231. In words: Cytotoxicity against human MDA-MB-231 cells harboring p53 R280K mutant assessed as reduction in cell viability after 72 hrs by CellTiter 96 AQueous one solution cell proliferation assay. To be noted: MDA-MB-231, 72 h. Type of assay: cell-based. The method, boiled down: as §2
Assay [6] relates to A549. Description: Cytotoxicity against human A549 cells assessed as reduction in cell viability after 72 hrs by CellTiter 96 AQueous one solution cell proliferation assay. Type of assay: cell-based. To be noted: A549, 72 h. The essentials: as §2
A further assay has as its system SAOS-2. In words: Potentiation of doxorubicin-induced cytotoxicity against p53 null human Saos2 cells assessed as decrease in cell viability at 10 uM after 72 hrs by CellTiter 96 AQueous one solution cell proliferation assay. Type of assay: functional, cell-based. The essentials: as §1
Assay [7] deals with U2OS. Description: Cytotoxicity against human U2OS cells assessed as reduction in cell viability after 72 hrs by CellTiter 96 AQueous one solution cell proliferation assay. In kind it is cell-based. The essentials: as §2
Assay [8] deals with U2OS. In words: Potentiation of doxorubicin-induced cytotoxicity against human U2OS cells assessed as decrease in cell viability at 10 uM after 72 hrs by CellTiter 96 AQueous one solution cell proliferation assay. Type of assay: functional, cell-based. The method, boiled down:
as §1

Assay [9] has as its system HCT-116. Description: Cytotoxicity against human HCT116 cells harboring wild type p53 assessed as reduction in cell viability after 72 hrs by CellTiter 96 AQueous one solution cell proliferation assay. Type of assay: cell-based. The following applies: HCT-116, 72 h. The method, boiled down: as §2
Assay [10] deals with A549. Description: Potentiation of doxorubicin-induced cytotoxicity against human A549 cells assessed as decrease in cell viability at 10 uM after 72 hrs by CellTiter 96 AQueous one solution cell proliferation assay. Type of assay: functional, cell-based. The method, boiled down: as §1
Assay [11] concerns A549. Description: Inhibition of calcein-AM efflux in human A549 cells at 10 uM after 1 hr by fluorescence assay. Type of assay: functional, cell-based. The method, boiled down: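 Vybrant multidrug resistance kit: 500 000 cells/well cultured overnight, triplicate cultures pretreated 1 h with compound (verapamil 50 μg/mL, cyclosporine A 25 μg/mL as positive controls), then 0.25 μM calcein-AM for 30 min. Cells washed twice in cold medium; intracellular calcein fluorescence read at ex 494/em 517 nm, expressed as percent calcein retention.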

Active and inactive are the calls of the source. The rule behind the calls is not given here.

In the case of `C=CC(C)(C)[C@]12Nc3c(O)cccc3[C@@]1(O)C[C@H]1C(=O)O[C@@H](Cc3ccccc3)C(=O)N12`, the result in the assay on MDA-MB-231 [1], with SAOS-2, in the assay on U2OS [8] and in the assay with A549 [10] was Active. For the same molecule, the inhibition entry in the assay listed under Homo sapiens [2] is “Dose-dependent effect”. In addition, the Activity result in the assay listed under Homo sapiens [3] is “Dose-dependent effect”. Besides, the half-maximal inhibitory concentration (IC50) in the assay with HCT-116 [4], in the assay on MDA-MB-231 [5], in the assay with A549 [6], in the assay on U2OS [7] and in the assay with HCT-116 [9] was more than 50 µM throughout. Also, the inhibition result in the assay with A549 [11] was “Active”.

As for `C=CC(C)(C)c1[nH]c2ccccc2c1C[C@H](NC(=O)[C@@H](O)Cc1ccccc1)C(=O)O`, the result with MDA-MB-231 [1], with SAOS-2, with U2OS [8] and in the assay on A549 [10] was Active. In the assay filed under Homo sapiens [2], the inhibition result was “Dose-dependent effect”. The Activity result in the assay filed under Homo sapiens [3] was “Dose-dependent effect”. Besides, the concentration for half-maximal inhibition (IC50) in the assay on HCT-116 [4], in the assay on MDA-MB-231 [5], in the assay with A549 [6], in the assay on U2OS [7] and in the assay with HCT-116 [9] was more than 50 µM each time. The inhibition result in the assay with A549 [11] was “Active”.

Consider `C=CC(C)(C)[C@]1(C[C@H](NC(=O)[C@@H](O)Cc2ccccc2)C(=O)O)C(=O)Nc2c(O)cccc21`, for which the result in the assay with MDA-MB-231 [1], in the assay on SAOS-2, in the assay with U2OS [8] and in the assay with A549 [10] was Active. Further, the inhibition entry in the assay listed under Homo sapiens [2] is “Dose-dependent effect”. Besides, in the assay filed under Homo sapiens [3], the Activity result was “Dose-dependent effect”. For the same molecule, the 50% inhibitory concentration (IC50) in the assay on HCT-116 [4], in the assay with MDA-MB-231 [5], with A549 [6], in the assay on U2OS [7] and in the assay with HCT-116 [9] was more than 50 µM throughout. Also, in the assay with A549 [11], the inhibition result is “Active”.
